Most compounds without a hit are left out; they make up all but 2% or so of the library.
eIF4E 4G PPI = eIF4E/eIF4G interaction inhibition in translation initiation. 220,000 compounds, 0.37% hits. TR-FRET eIF4E-eIF4GI(517-606) binding, 2 h. inhibition, % at 21.7 µM. P63073+Q04637
p47phox inh = inhibitors of human p47phox binding; P14598; p47phox/p22phox peptide binding, fluorescence polarization, 2 h; inhibition, % at 24.7 µM; 220,000 compounds, 0.53% hits; AID 1274
Target sequence (P14598 whole entry, looked up): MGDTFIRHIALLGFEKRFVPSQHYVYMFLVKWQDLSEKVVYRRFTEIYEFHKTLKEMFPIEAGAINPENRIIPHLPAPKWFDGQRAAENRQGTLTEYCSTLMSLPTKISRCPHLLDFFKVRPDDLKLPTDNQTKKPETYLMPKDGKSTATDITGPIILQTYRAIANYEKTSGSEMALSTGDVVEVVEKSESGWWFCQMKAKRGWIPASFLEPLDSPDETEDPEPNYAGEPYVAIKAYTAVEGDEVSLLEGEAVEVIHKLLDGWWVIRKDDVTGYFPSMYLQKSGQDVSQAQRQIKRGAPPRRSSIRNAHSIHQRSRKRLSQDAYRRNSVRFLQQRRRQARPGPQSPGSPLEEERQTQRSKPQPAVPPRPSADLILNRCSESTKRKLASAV
14-3-3 Bad inh = disrupts binding of bovine 14-3-3 zeta to phospho-Bad peptide; inhibition, % at 21.7 µM; P63103; 220,000 compounds, 0.71% hits; AID 781; TR-FRET 14-3-3zeta/Dy647-pBad peptide displacement, 1 h;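 active means inhibition above about 70%, limit read from the data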
Target sequence (P63103 whole entry, looked up): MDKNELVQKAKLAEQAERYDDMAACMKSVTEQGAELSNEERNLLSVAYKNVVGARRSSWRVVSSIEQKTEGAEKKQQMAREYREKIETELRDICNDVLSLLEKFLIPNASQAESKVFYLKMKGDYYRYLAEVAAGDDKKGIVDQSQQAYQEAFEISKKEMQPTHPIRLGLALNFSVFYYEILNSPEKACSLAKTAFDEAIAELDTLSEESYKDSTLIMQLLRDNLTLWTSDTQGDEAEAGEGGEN
Hck-Nef inh = human Hck-Nef kinase inhibition; inhibition, % at 20 µM; Recombinant Hck-YEEI plus Nef, Z-Lyte FRET kinase assay; 220,000 compounds, 0.68% hits;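 active means Hck-Nef kinase inhibition above about 50%, limit read from the data; inactive means inhibition below that limit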
Diaphorase act = counter-screen for diaphorase-based assays: diaphorase activators and chemical reducers; Diaphorase/resazurin coupled assay, resorufin fluorescence, 16 min; active compounds read high; 1 = vehicle wells, 0 = NADH-free wells; activation factor at 20 µM; 190,000 compounds, 0.005% hits;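 active means diaphorase activity raised at least twofold by the compound at 20 µM; inactive means activation factor below 2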
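Material: Purified diaphorase enzyme from Clostridium kluyveri | Buffer or medium: 50 mM HEPES pH 7.4 with 4.542 mM MgCl2, 0.005% Tween 20 | Times: 16 min enzyme reaction, ambient temperature | Signal: Red resorufin fluorescence at 544/590 nm excitation/emission | Measure: Increased resorufin signal from activators or reducing compounds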
Hck Nef conf = confirmation of Hck-Nef kinase inhibitors; shares compounds with Hck-Nef inh; AID 463188; 1,300 compounds, 28% hits; calls only at 10 µM; Recombinant Hck-YEEI:Nef, Z-Lyte FRET kinase assay;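 active means average inhibition of at least 50%, with Z-scores no higher than 3 in both the phospho-tyrosine peptide and fluorescence counterscreens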
Hits are given with their value; . = inactive; / = no result shown; + = active, no number.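 How the source made its calls, unless noted: active means inhibition above about 30% (limit read from the data); inactive means the rest.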

SMILES | eIF4E 4G PPI | p47phox inh | 14-3-3 Bad inh | Hck-Nef inh | Diaphorase act | Hck Nef conf
CCN(CC)S(=O)(=O)c1ccc(N2CCOCC2)c(NC(=O)c2ccc(NC(C)=O)cc2)c1 | . | . | . | . | / | /
CC(C)c1c(Cl)c(O)c(-c2ccccc2)c(=O)n1-c1ccc(F)cc1 | . | . | 88 | . | . | /
Cc1cc(=O)oc2cc(OC(=O)c3cncc(Br)c3)ccc12 | . | . | . | 69 | . | /
CCOC(=O)c1cc(CC)sc1NC(=O)COc1ccc2c(C)cc(=O)oc2c1 | . | . | . | 54.7 | . | .
CCCNc1cc(C)c(C#N)c2nc3ccccc3n12 | . | . | . | . | . | /
COc1cc(/C=C2\SC(=O)NC2=O)ccc1Oc1ccc([N+](=O)[O-])cn1 | . | . | . | . | / | /
COc1cccc(Oc2cncnc2-c2ccc(OC)cc2O)c1 | . | . | . | . | . | /
COc1ccc(C2CC(c3ccccc3)=NN2c2ccc(S(N)(=O)=O)cc2)cc1OC (configuration not stated) | . | . | . | 73.5 | . | .
O=C(CSCc1ccc(Cl)cc1)Nc1ccc(-c2nnc(-c3ccccc3)o2)cc1 | . | . | . | 91 | . | .
COc1c(O)ccc(/C=C(\C#N)c2nc3ccccc3[nH]2)c1[N+](=O)[O-] | . | . | . | 50.1 | . | .
CCCn1c(NC(=O)c2cccc(S(=O)(=O)N3CCCC3)c2)nc2ccccc21 | . | . | . | 52.5 | . | +
Cc1nn(C)c(C)c1NC(=O)CSc1nc(-c2ccccc2Cl)nc2c1cnn2-c1ccccc1 | . | . | . | 83 | . | .
Cn1cccc1/C=C1\SC(=Nc2cccc(O)c2)NC1=O | . | . | . | 85 | / | +
COc1ccccc1NC(=O)CC1S/C(=N/N=C2\CCCc3ccccc32)NC1=O (configuration not stated) | . | . | . | . | . | /
Cc1cc(/C=C2\NC(=O)NC2=O)c(C)n1-c1cccnc1 | . | . | . | 52.2 | / | .
COc1ccccc1C(=O)Nc1ccc(-c2nnn(CC(=O)NCc3ccco3)n2)cc1 | . | . | . | 50.9 | / | .
O=C(c1ccc(Cn2c(=S)[nH]c3ccc(Br)cc3c2=O)cc1)N1CCN(C2CCCCC2)CC1 | . | . | . | . | . | /
Cc1ccc(C)c(N(C(=O)Cn2nnc(-c3cccs3)n2)C(C(=O)NC2CCCC2)c2ccncc2)c1 (configuration not stated) | . | . | . | . | . | /
CCOc1cc(C2c3c(oc4ccccc4c3=O)C(=O)N2c2nccs2)ccc1O (configuration not stated) | . | . | . | 84.5 | / | .
CCOc1ccc(S(=O)(=O)N2CCCCC2)c(C)c1C | . | . | . | 82.8 | . | .
O=C(Nc1cnn(Cc2ccc(F)cc2)c1)c1cnn2c(C(F)F)cc(-c3ccccc3)nc12 | . | . | . | 88.0 | / | .
CCOC(=O)c1c(NC(=O)/C=C/C(=O)O)sc(C)c1-c1ccc(C(C)(C)C)cc1 | . | . | . | . | . | /
Clc1ccc(Nc2ccccc2)nn1 | . | . | . | . | / | /
CCN(CC)C(=O)c1ccc(-c2nnc(OC)c3ccccc23)cc1 | . | . | . | . | / | /
COc1ccc(CCN(C)C(=O)C2CCN(Cc3cccc(OC)c3OC)CC2)cc1OC | . | . | . | . | . | /
SMILES | eIF4E 4G PPI | p47phox inh | 14-3-3 Bad inh | Hck-Nef inh | Diaphorase act | Hck Nef conf
Cc1cc(=O)oc2cc3c(cc12)OCCN3 | . | . | . | 107 | . | /
O=C1c2c([N+](=O)[O-])cc([N+](=O)[O-])cc2S(=O)N1Cc1ccccc1 (configuration not stated) | . | . | . | . | . | /
COCCNc1nc(-c2cc(C)n(CCc3ccc(OC)cc3)c2C)cs1 | . | . | . | 50.7 | . | .
Cc1cc(NC(=O)c2ccc(S(=O)(=O)N3CCc4ccccc43)cc2)no1 | . | . | . | 52 | . | .
Cc1cc(=O)oc2cc(OCc3ccc(C(=O)OCC(=O)Nc4ccc(N(C)C)cc4)cc3)ccc12 | . | . | 79.1 | 146.7 | . | .
C/C(CC(=O)NC1CCCCC1)=N\NC(=O)COc1ccc(C)cc1Br | . | . | . | . | . | /
COc1ccc(/C=N/Nc2nc(-c3ccc(C)cc3)c(NC(C)=O)s2)cc1 | . | . | . | 83.4 | / | .
CC1(C)Cc2ccccc2C(=NCCCC(=O)O)N1 | . | . | . | . | . | /
O=C(N=Nc1c(O)n(C2OC(=O)c3ccccc32)c2ccccc12)c1ccco1 (configuration not stated) | . | 30.9 | . | 65.0 | / | .
Nn1c(SCc2cccc(Br)c2)nnc1-c1ccncc1 | . | . | . | . | / | /
OCCCc1nc2ccccc2[nH]1 | . | / | . | . | . | /
CCCCCCn1ccc(=N)cc1 | . | . | . | . | . | /
O=c1cc(-c2ccccc2)nc2c(-c3ccccc3)c(C(F)(F)F)[nH]n12 | . | . | . | 56.7 | / | .
CCC/C=N/NC(=O)c1cccc(Br)c1 | . | . | . | 119 | . | .
CC(=O)Nc1sc(N/N=C/c2ccccc2)nc1-c1ccc(C)cc1 | . | . | . | 68.8 | / | .
O=C(O)c1ccccc1-c1ccccc1C(=O)Nc1cccc(O)c1 | . | . | . | . | . | /
c1ccc(-c2nccc(-c3ccc(-n4cnc5ccccc54)cc3)n2)cc1 | . | 45.8 | 95.8 | 101.8 | . | .
COc1ccc(N=C2NC(=O)/C(=C\C=C\c3ccco3)S2)cc1 | . | . | . | 88.1 | . | +
Fc1ccccc1COc1ccc(Br)cc1CNCc1cccnc1 | . | . | . | . | . | /
CC(=O)Nc1sc(N/N=C/c2ccc(O)cc2)nc1-c1ccc(C)cc1 | . | . | . | 68.7 | / | .
Cc1ccc(-c2nc(N/N=C/c3ccccc3[N+](=O)[O-])c3ccccc3n2)cc1 | . | . | . | 55.7 | . | .
CCOc1cc(CNCc2ccncc2)cc(Br)c1OCc1ccc(F)cc1 | . | . | . | . | . | /
CCCCCCCCCCCCCCCCn1cc[n+](CC(C)=O)c1 | 68.4 | 96.4 | 98.4 | 62.8 | 3 | .
CCCCCCc1cc2cc(C(=O)NC)c(=N)oc2cc1O | / | / | / | 51.0 | . | .
O=C(N/N=C/c1ccc(OC(F)F)cc1OC(F)F)c1cccc(S(=O)(=O)N2CCOCC2)c1 | . | . | . | . | . | /
CCCN(CCC)S(=O)(=O)c1cccc(C(=O)Nc2ccc3c(c2)OCO3)c1 | . | 165.4 | . | . | . | /
